From ChEMBL document CHEMBL3259541, “Synthesis and biological evaluation of antimetastatic agents predicated upon dihydromotuporamine C and its carbocyclic derivatives” (J Med Chem, 2014)

How the values were obtained:
[1] = Antimigratory activity against human L3.6PL cells assessed as cell migration inhibition at 0.6 uM after 48 hrs incubation by wound healing assay in presence of 250 uM aminoguanidine treated 24 hrs prior compound addition; type: functional
[2] = Antimigratory activity against human L3.6PL cells assessed as cell migration inhibition at 1 uM after 48 hrs incubation by wound healing assay in presence of 250 uM aminoguanidine treated 24 hrs prior compound addition; type: functional
[3] = tested on: CHO-MG; experiment: Cytotoxicity against polyamine transporter deficient CHO-MG cells assessed as cell growth after 48 hrs incubation by MTS assay in presence of 1 mM aminoguanidine; type: ADME, cell-based; conditions: Cricetulus griseus
Outline: (§1)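 CHO and polyamine-transport-deficient CHO-MG* cells pretreated 24 h with 1 mM aminoguanidine, then exposed to compound for 48 h at 37 °C. Triplicate. IC50 taken as 50% growth inhibition. PTS selectivity expressed as the CHO-MG*/CHO IC50 ratio.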

[4] = tested on: CHO; experiment: Cytotoxicity against CHO cells assessed as cell growth after 48 hrs incubation by MTS assay in presence of 1 mM aminoguanidine; type: cell-based; conditions: Cricetulus griseus; outline: as §1
[5] = tested on: polyamine transporter; experiment: Selectivity ratio of IC50 for polyamine transporter deficient CHO-MG cells to IC50 for CHO cells by MTS assay; type: ADME, cell-based, Cricetulus griseus; conditions: chinese hamster, polyamine transporter deficient CHO-MG cells and CHO cells; read-out: Ratio IC50; outline: as §1
[6] = Cytotoxicity against human L3.6PL cells assessed as inhibition of cell growth after 48 hrs incubation by MTS assay in presence of 250 uM aminoguanidine treated 24 hrs prior compound addition; type: functional, cell-based; conditions: for IC50: Homo sapiens, L3.6pl
Outline: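 L3.6pl cells pretreated 24 h with 250 μM aminoguanidine, then incubated with compound for 48 h at 37 °C. Triplicate. IC50 is the concentration giving 50% growth inhibition and IC5 the concentration giving 5% inhibition, both versus untreated control.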

[7] = Antimigratory activity against human L3.6PL cells assessed as cell migration inhibition at 2 uM after 48 hrs incubation by wound healing assay in presence of 250 uM aminoguanidine treated 24 hrs prior compound addition; type: functional
[8] = tested on: L3.6pl; experiment: Antimigratory activity against human L3.6PL cells assessed as cell migration inhibition after 48 hrs incubation by wound healing assay in presence of 250 uM aminoguanidine treated 24 hrs prior compound addition; type: functional, cell-based

Row | Structure (SMILES) | inhibition (INH) [1] [%] | inhibition (INH) [2] [%] | IC50 [3] [µM] | IC50 [4] [µM] | selectivity ratio [5] | IC5 [6] [µM] | IC50 [6] [µM] | inhibition (INH) [7] [%] | inhibition [8]
1 | Cl.NCCCCNCCCCN1CCCCCCCCCCCCCC1 | 16.7 | 29.6 | 4.67 | 4.38 | 1 | 1 | 1.8 |  | 
2 | Cl.NCCCCNCCCCNC1CCCCCCCCCCCCCC1 |  |  | 5.18 | 4.53 | 1 | 2 | 2.8 |  | 
3 | Cl.NCCCNCCCNC1CCCCCCCCCCCCCC1 | 19.3 |  | 5.95 | 2.84 | 2.1 | 2 | 2.8 | 32.9 | 
4 | Cl.NCCCCNCCCCNCC1CCCCCCCCCCCCCC1 |  |  | 45.5 | 47.8 | 1 | 40 | 48.7 |  | Dose-dependent effect
